Data from ChEMBL document CHEMBL2146438, “Radiolabeled cyclosaligenyl monophosphates of 5-iodo-2'-deoxyuridine, 5-iodo-3'-fluoro-2',3'-dideoxyuridine, and 3'-fluorothymidine for molecular radiotherapy of cancer: synthesis and biological evaluation” (J Med Chem, 2012).
pIC50: −log10 of the molar value. The source made the active and inactive calls. The calls are words filed in the database; no cut-off is given here.

Key:
[1] = Half life of the compound in phosphate buffer at pH 7.3; assay type: physicochemical
[2] = Chemical stability of the compound in phosphate buffer at pH 7.3; assay type: physicochemical
[3] = target: Cholinesterase (Homo sapiens, UniProt P06276); experiment: Inhibition of human BChE after 30 mins by microplate reader method
[4] = Cellular uptake in human OVCAR3 cell nucleus assessed as per 10^3 cells after 24 hrs by gamma counting; assay type: ADME, cell-based; details: ovcar-3, 24 h
Summary of the method: (§1)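 OVCAR-3 cells incubated 1 h with 55.5 (0.04) kBq/mL 125I-labelled agent (diastereomer mixtures or resolved slow isomers); fractionated either immediately or after 24 h further growth in fresh nonradioactive medium; 125I in cytoplasm and nucleus counted as cpm/10^3 cells with std dev.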

[5] = Cellular uptake in human OVCAR3 cell cytoplasm assessed as per 10^3 cells after 24 hrs by gamma counting; assay type: ADME, cell-based; details: ovcar-3, 24 h; summary of the method: as §1
[6] = Cellular uptake in human OVCAR3 cell cytoplasm assessed as per 10^3 cells after 1 hr by gamma counting; assay type: ADME, cell-based; details: ovcar-3, 1 h; summary of the method: as §1
[7] = Cellular uptake in human OVCAR3 cell nucleus assessed as per 10^3 cells after 1 hr by gamma counting; assay type: ADME, cell-based; details: ovcar-3, 1 h; summary of the method: as §1
[8] = test system: U-87MG ATCC; experiment: Cytotoxicity against human U87MG cells at 4.76 kBq/mL assessed as cell survival incubated for 1 hr followed by compound wash out measured after 24 hrs by clonogenic assay; assay type: functional, cell-based; details: tested as the 125I-labelled form
Summary of the method: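 U-87 MG cells treated 1 h with 4.76 kBq/mL 125I agent, then plated immediately or grown 24 h in fresh medium before clonogenic assay; surviving fraction relative to untreated control colonies.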

[9] = Cellular uptake in human OVCAR3 cytoplasm at 55.5 kBq/mL incubated for 1 hr followed by compound wash out measured after 24 hrs by gamma counting; assay type: ADME, cell-based; details: ovcar-3, 1 h; summary of the method: as §1
[10] = test system: LS174T; experiment: Cytotoxicity against human LS 174T cells assessed as incorporation of radioisotope at 185 kBq/mL after 4 hrs by gamma counting; assay type: functional, cell-based; details: tested as the 125I-labelled form
Summary of the method: (§2)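 LS 174T cells exposed 4 h to 185 kBq/mL 125I agent, harvested immediately and plated for clonogenic survival (relative to untreated controls); 125I retained in nuclear DNA measured as mBq/cell.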

[11] = test system: LS174T; experiment: Cytotoxicity against human LS 174T cells assessed as colony formation at 185 kBq/mL after 4 hrs by clonogenic assay relative to control; assay type: functional, cell-based; details: tested as the 125I-labelled form; summary of the method: as §2
[12] = test system: Nucleic Acid; experiment: Binding affinity to human U87MG cell DNA at 19.6 kBq/mL after 40 hrs by gamma counting; assay type: nucleic-acid assay; details: U-87MG ATCC, tested as the 125I-labelled form
Summary of the method: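 U-87 MG cells incubated 40 h with 19.6 kBq/mL 125I-labelled agent; 125I in DNA measured (genomic tips DNA isolation), expressed as mBq 125I/cell.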

[13] = test system: Nucleic Acid; experiment: Binding affinity to human U87MG cell DNA at 185 kBq/mL after 120 hrs by gamma counting; assay type: nucleic-acid assay; details: U-87MG ATCC, tested as the 125I-labelled form
Summary of the method: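 U-87 MG glioblastoma cells exposed continuously to 185 kBq/mL 125I-labelled agent for 120 h; DNA isolated and DNA-associated 125I counted.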

[14] = test system: Nucleic Acid; experiment: Binding affinity to human U87MG cell DNA at 27.3 kBq/mL incubated for 24 hrs followed by compound wash out measured after 144 hrs by gamma counting; assay type: nucleic-acid assay; details: U-87MG ATCC, tested as the 125I-labelled form
Summary of the method: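 U-87 MG cells treated 24 h with 27.3 kBq/mL 125I-labelled agent, then grown a further 144 h in fresh medium; 125I retained in DNA counted.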

[15] = test system: U-87MG ATCC; experiment: Cytotoxicity against human U87MG cells assessed as cell death at 18.5 kBq/mL after 8 weeks by clonogenic assay; assay type: functional, cell-based; details: tested as the 125I-labelled form
Summary of the method: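 U-87 MG cells treated 24 h with increasing 125I agent concentrations, then grown in fresh medium; colony formation followed up to eight weeks versus vehicle-treated controls.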

[16] = Cytotoxicity against human LS 174T cells assessed as colony formation at 114.5 kBq/mL incubated for 4 hrs measured after 21 days by clonogenic assay; assay type: functional, LS174T
Summary of the method: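 LS 174T cells exposed 4 h to 114.5 kBq/mL 125I agent, cultured 24 h in nonradioactive medium, then harvested and plated; colonies counted after 21 days; surviving fraction = treated colonies / untreated control colonies.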

Chain of Cholinesterase (P06276 whole entry): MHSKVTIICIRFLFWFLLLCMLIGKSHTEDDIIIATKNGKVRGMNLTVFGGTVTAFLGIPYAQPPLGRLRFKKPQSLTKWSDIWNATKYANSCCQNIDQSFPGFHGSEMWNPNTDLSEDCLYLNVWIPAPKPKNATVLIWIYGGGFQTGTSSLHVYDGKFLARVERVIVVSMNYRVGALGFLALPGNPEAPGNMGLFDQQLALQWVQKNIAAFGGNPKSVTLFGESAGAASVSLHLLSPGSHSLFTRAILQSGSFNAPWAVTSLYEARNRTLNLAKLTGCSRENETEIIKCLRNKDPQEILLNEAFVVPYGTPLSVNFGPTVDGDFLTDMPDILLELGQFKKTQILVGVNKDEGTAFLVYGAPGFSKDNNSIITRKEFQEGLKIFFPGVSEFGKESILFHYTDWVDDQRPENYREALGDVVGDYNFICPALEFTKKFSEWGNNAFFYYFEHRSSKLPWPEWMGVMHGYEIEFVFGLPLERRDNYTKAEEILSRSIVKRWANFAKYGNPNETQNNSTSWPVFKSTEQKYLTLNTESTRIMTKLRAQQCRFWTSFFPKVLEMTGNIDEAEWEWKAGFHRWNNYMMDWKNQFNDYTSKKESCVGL

## CC(C)(C)c1cc(C(C)(C)C)c2c(c1F)COP(=O)(OC[C@H]1O[C@@H](n3cc(I)c(=O)[nH]c3=O)C[C@@H]1F)O2 (stereo in doubt; form 1)
[1]
  t1/2: 39.6 h
[2]
  K: 2.92 ×10⁻⁴ /min
[3]
  pIC50: 6.26

## O=c1[nH]c(=O)n([C@H]2C[C@H](O)[C@@H](COP3(=O)OCc4ccccc4O3)O2)cc1I (stereo in doubt; form 1)
[3]
  pIC50: 5.89

## Cc1cccc2c1OP(=O)(OC[C@H]1O[C@@H](n3cc([125I])c(=O)[nH]c3=O)C[C@@H]1OP1(=O)OCc3cccc(C)c3O1)OC2 (some centres undefined)
[4]
  Drug uptake: 24.5 cpm
[5]
  Drug uptake: 13.4 cpm
[6]
  Drug uptake: 97.1 cpm
[7]
  Drug uptake: 6 cpm

## Cc1cn([C@H]2C[C@H](O)[C@@H](COP3(=O)OCc4c(F)c(C(C)(C)C)cc(C(C)(C)C)c4O3)O2)c(=O)[nH]c1=O (stereo in doubt; form 1)
[3]
  pIC50: 4.63

## O=c1[nH]c(=O)n([C@H]2C[C@H](OP3(=O)OCc4ccccc4O3)[C@@H](CO)O2)cc1[125I] (some centres undefined)
[4]
  Drug uptake: 30.2 cpm
[5]
  Drug uptake: 2.7 cpm
[6]
  Drug uptake: 7.2 cpm
[7]
  Drug uptake: 2.1 cpm

## Cc1cccc2c1OP(=O)(OC[C@H]1O[C@@H](n3cc([125I])c(=O)[nH]c3=O)C[C@@H]1O)OC2 (stereo in doubt; form 2)
[1]
  t1/2: 25 h
[4]; 24 h
  Drug uptake: 29.3 cpm
[2]
  K: 4.63 ×10⁻⁴ /min
[5]; 24 h
  Drug uptake: 1.8 cpm
[6]; 1 h
  Drug uptake: 13 cpm
[7]; 1 h
  Drug uptake: 5.4 cpm

## CC(C)(C)c1cc(C(C)(C)C)c2c(c1F)COP(=O)(OC[C@H]1O[C@@H](n3cc(I)c(=O)[nH]c3=O)C[C@@H]1F)O2 (stereo in doubt)
[8]
  Activity: inactive

## CC(C)(C)c1cc(C(C)(C)C)c2c(c1F)COP(=O)(OC[C@H]1O[C@@H](n3cc(I)c(=O)[nH]c3=O)C[C@@H]1O)O2 (stereo in doubt; form 3)
[3]
  pIC50: 5.95

## Cc1cccc2c1OP(=O)(OC[C@H]1O[C@@H](n3cc([125I])c(=O)[nH]c3=O)C[C@@H]1O)OC2 (stereo in doubt; 7b)
[4]; 24 h
  Drug uptake: 25.9 cpm
[5]; 24 h
  Drug uptake: 1.6 cpm
[6]; 1 h
  Drug uptake: 11.7 cpm
[9]
  Drug uptake: Active
[7]; 1 h
  Drug uptake: 4.5 cpm

## CC(C)(C)c1cc(C(C)(C)C)c2c(c1F)COP(=O)(O[C@H]1C[C@H](n3cc([125I])c(=O)[nH]c3=O)O[C@@H]1CO)O2 (some centres undefined)
[4]
  Drug uptake: 66.7 cpm
[5]
  Drug uptake: 2.7 cpm
[6]
  Drug uptake: 62.5 cpm
[7]
  Drug uptake: 4.3 cpm

## CC(C)(C)c1cc(C(C)(C)C)c2c(c1F)COP(=O)(OC[C@H]1O[C@@H](n3cc(I)c(=O)[nH]c3=O)C[C@@H]1O)O2 (stereo in doubt; form 2)
[1]
  t1/2: 61.5 h
[2]
  K: 1.88 ×10⁻⁴ /min
[3]
  pIC50: 7.30

## Cc1cccc2c1OP(=O)(OC[C@H]1O[C@@H](n3cc(I)c(=O)[nH]c3=O)C[C@@H]1O)OC2 (stereo in doubt; form 4)
[10]
  Activity: Active
[11]
  Activity: Active

## O=c1[nH]c(=O)n([C@H]2C[C@H](O)[C@@H](COP3(=O)OCc4ccccc4O3)O2)cc1I (stereo in doubt; form 4)
[12]
  Activity: Active
[13]
  Activity: Active
[14]
  Activity: Active
[15]
  Activity: Active

## CC(C)(C)c1cc(C(C)(C)C)c2c(c1F)COP(=O)(OC[C@H]1O[C@@H](n3cc(I)c(=O)[nH]c3=O)C[C@@H]1F)O2 (stereo in doubt; form 2)
[1]
  t1/2: 52 h
[2]
  K: 2.22 ×10⁻⁴ /min
[3]
  pIC50: 7.70

## O=c1[nH]c(=O)n([C@H]2C[C@H](OP3(=O)OCc4ccccc4O3)[C@@H](COP3(=O)OCc4ccccc4O3)O2)cc1[125I] (some centres undefined)
[4]
  Drug uptake: 18.1 cpm
[5]
  Drug uptake: 37.3 cpm
[6]
  Drug uptake: 97.6 cpm
[7]
  Drug uptake: 6.4 cpm

## Cc1cccc2c1OP(=O)(OC[C@H]1O[C@@H](n3cc(I)c(=O)[nH]c3=O)C[C@@H]1O)OC2 (stereo in doubt; form 3)
[10]
  Activity: Active

## CC(C)(C)c1cc(C(C)(C)C)c2c(c1F)COP(=O)(O[C@H]1C[C@H](n3cc(I)c(=O)[nH]c3=O)O[C@@H]1CO)O2 (stereo in doubt; form 1)
[1]
  t1/2: 15.1 h
[2]
  K: 7.66 ×10⁻⁴ /min

## Cc1cn([C@H]2C[C@H](F)[C@@H](COP3(=O)OCc4c(F)c(C(C)(C)C)cc(C(C)(C)C)c4O3)O2)c(=O)[nH]c1=O (stereo in doubt; form 2)
[3]
  pIC50: 7.37

## Cc1cn([C@H]2C[C@H](F)[C@@H](COP3(=O)OCc4c(F)c(C(C)(C)C)cc(C(C)(C)C)c4O3)O2)c(=O)[nH]c1=O (stereo in doubt; form 1)
[3]
  pIC50: 6.69

## O=c1[nH]c(=O)n([C@H]2C[C@H](O)[C@@H](COP3(=O)OCc4ccccc4O3)O2)cc1[125I] (stereo in doubt; 6b)
[4]; 24 h
  Drug uptake: 39.4 cpm
[5]; 24 h
  Drug uptake: 7.3 cpm
[6]; 1 h
  Drug uptake: 20.2 cpm
[9]
  Drug uptake: Active
[7]; 1 h
  Drug uptake: 5.7 cpm

## CC(C)(C)c1cc(C(C)(C)C)c2c(c1F)COP(=O)(OC[C@H]1O[C@@H](n3cc([125I])c(=O)[nH]c3=O)C[C@@H]1F)O2 (stereo in doubt; form 2)
[1]
  t1/2: 51.5 h
[2]
  K: 2.24 ×10⁻⁴ /min

## CC(C)(C)c1cc(C(C)(C)C)c2c(c1F)COP(=O)(OC[C@H]1O[C@@H](n3cc(I)c(=O)[nH]c3=O)C[C@@H]1O)O2 (stereo in doubt; form 1)
[1]
  t1/2: 47.9 h
[2]
  K: 2.41 ×10⁻⁴ /min

## O=c1[nH]c(=O)n([C@H]2C[C@H](O)[C@@H](COP3(=O)OCc4ccccc4O3)O2)cc1[125I] (stereo in doubt; form 2)
[16]
  Activity: 38%
[1]
  t1/2: 7.6 h
[4]; 24 h
  Drug uptake: 31.3 cpm
[2]
  K: 1.52 ×10⁻³ /min
[5]; 24 h
  Drug uptake: 6 cpm
[6]; 1 h
  Drug uptake: 14.8 cpm
[7]; 1 h
  Drug uptake: 4.9 cpm

## O=c1[nH]c(=O)n([C@H]2C[C@H](O)[C@@H](COP3(=O)OCc4ccccc4O3)O2)cc1I (stereo in doubt; form 3)
[15]
  Activity: Active

## Cc1cn([C@H]2C[C@H](O)[C@@H](COP3(=O)OCc4c(F)c(C(C)(C)C)cc(C(C)(C)C)c4O3)O2)c(=O)[nH]c1=O (stereo in doubt; form 2)
[3]
  pIC50: 6.42

## Cc1cccc2c1OP(=O)(O[C@H]1C[C@H](n3cc(I)c(=O)[nH]c3=O)O[C@@H]1CO)OC2 (stereo in doubt; form 1)
[1]
  t1/2: 12.2 h
[2]
  K: 9.46 ×10⁻⁴ /min

## O=c1[nH]c(=O)n([C@H]2C[C@H](OP3(=O)OCc4ccccc4O3)[C@@H](CO)O2)cc1I (stereo in doubt; form 1)
[1]
  t1/2: 5.3 h
[2]
  K: 2.05 ×10⁻³ /min

## CC(C)(C)c1cc(C(C)(C)C)c2c(c1F)COP(=O)(OC[C@H]1O[C@@H](n3cc([125I])c(=O)[nH]c3=O)C[C@@H]1O)O2 (stereo in doubt; 8b)
[4]; 24 h
  Drug uptake: 92.2 cpm
[5]; 24 h
  Drug uptake: 3.2 cpm
[6]; 1 h
  Drug uptake: 88.3 cpm
[9]
  Drug uptake: > 230%
[7]; 1 h
  Drug uptake: 7.9 cpm

## Cc1cccc2c1OP(=O)(OC[C@H]1O[C@@H](n3cc(I)c(=O)[nH]c3=O)C[C@@H]1O)OC2 (stereo in doubt; form 1)
[3]
  pIC50: < 2.15

## Cc1cccc2c1OP(=O)(O[C@H]1C[C@H](n3cc(I)c(=O)[nH]c3=O)O[C@@H]1CO)OC2 (stereo in doubt; form 2)
[1]
  t1/2: 14.2 h
[2]
  K: 8.13 ×10⁻⁴ /min

## Cc1cccc2c1OP(=O)(O[C@H]1C[C@H](n3cc([125I])c(=O)[nH]c3=O)O[C@@H]1CO)OC2 (some centres undefined)
[4]
  Drug uptake: 15.7 cpm
[5]
  Drug uptake: 1.4 cpm
[6]
  Drug uptake: 6.2 cpm
[7]
  Drug uptake: 2 cpm

## O=c1[nH]c(=O)n([C@H]2C[C@H](OP3(=O)OCc4ccccc4O3)[C@@H](CO)O2)cc1I (stereo in doubt; form 2)
[1]
  t1/2: 7.1 h
[2]
  K: 1.64 ×10⁻³ /min

## Cc1cccc2c1OP(=O)(OC[C@H]1O[C@@H](n3cc(I)c(=O)[nH]c3=O)C[C@@H]1O)OC2 (stereo in doubt; form 2)
[3]
  pIC50: 7.21

## O=c1[nH]c(=O)n([C@H]2C[C@H](O)[C@@H](COP3(=O)OCc4ccccc4O3)O2)cc1I (stereo in doubt; form 2)
[3]
  pIC50: 8.04
